{"source": "PubChem BioAssay AID449763", "about": "(Sanford-Burnham Center for Chemical Genomics, 2010)", "note": "Out of some 330,000 compounds screened, about 1,100 (0.33%) were called active. The full list was thinned out, with actives kept by preference. Unmarked numbers belong to inactive results.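 Rule for the calls: active = at 10 µM dose, activation of 40% or more, normalized to positive control; inactive = the rest.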", "data": [{"assay": "activators of apoptotic CHOP UPR arm, primary screen, cell-based, CHO-CHOP luciferase reporter, luminescence, uHTS (AID 449763);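 note: 100% = tunicamycin at 10 µg/mL and 0% = DMSO alone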", "details": "at 10 µM, hits give high values, percent of tunicamycin response over DMSO baseline", "procedure,_shortened": "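Assay system: CHO cells with stable CHOP pathway luciferase reporter; Buffer or medium: F12 plus 10% serum; Times: 16-18 h cell attachment, then 6 h compound exposure, 37 °C; Signal: luciferase luminescence; Read-out basis: percent activation relative to tunicamycin control; Control set: tunicamycin high control, DMSO low control.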", "values": [{"smiles": "COC(=O)[C@]1(C)N[C@H](CN(C)C(=O)c2ccc(C(C)(C)C)cc2)[C@@H]2C(=O)N(C)C(=O)[C@@H]21", "activation": "2.43%"}, {"smiles": "Cc1cccc(OCc2nnc(SCc3nc4cc(C(F)(F)F)ccc4c(=O)[nH]3)o2)c1", "activation": "1.49%"}, {"smiles": "COc1ccc(N2CC(NS(=O)(=O)c3ccc4ccccc4c3)CC2=O)cc1", "note": "(stereo unspecified)", "activation": "-0.659%"}, {"smiles": "Cc1ccc(OCC(=O)Nc2ccc(NC(=O)c3cccs3)cc2)c(C)c1", "activation": "0.176%"}, {"smiles": "CC1=CC(C)(C)Nc2ccc(OC(=O)CN3C(=O)C4CCCCC4C3=O)cc21", "note": "(stereo unspecified)", "activation": "67.7% (active)"}, {"smiles": "Cc1ccc(OCc2nnc(SC3CCc4ccccc4C3=O)n2C)cc1", "note": "(stereo unspecified)", "activation": "0.0439%"}, {"smiles": "Cc1cccc(NC(=O)C2CC(=O)OC23CCCC3)c1", "note": "(stereo unspecified)", "activation": "0.24%"}, {"smiles": "Cc1ccc(Oc2cnn(-c3ccccc3)c(=O)c2Br)cc1", "activation": "2.08%"}, {"smiles": "CCOc1ccc(C(C)C)cc1S(=O)(=O)n1nc(C)cc1C", "activation": "-3.09%"}, {"smiles": "O=C(Nc1ccc(OC(F)(F)F)cc1)c1ccc2c(c1)no[n+]2[O-]", "activation": "61% (active)"}, {"smiles": "COc1cc(CC(=O)Nc2nc(-c3ccc(F)c(F)c3)cs2)cc(OC)c1OC", "activation": "6.97%"}, {"smiles": "Cc1c(NC(=O)CSc2nnc(-c3cccnc3)n2N)c(=O)n(-c2ccccc2)n1C", "activation": "0.658%"}, {"smiles": "O=C(CCl)Nc1cccc(CP(=O)(c2ccccc2)c2ccccc2)c1", "activation": "60.2% (active)"}, {"smiles": "CCc1ccc(N(C(=O)c2csnn2)C(C(=O)NC2CCCCC2)c2ccncc2)cc1", "note": "(stereo unspecified)", "activation": "-1.98%"}, {"smiles": "CC(=O)c1ccc(Oc2cc(C)nc(-n3nc(C)cc3C)n2)cc1", "activation": "-1.17%"}, {"smiles": "CC(=O)/C(=N\\Nc1ccc(Cl)cc1Cl)Sc1cccc2cccnc12", "activation": "184% (active)"}, {"smiles": "CCOC(=O)c1c(NC(=O)CCl)sc(C(=O)N(CC)CC)c1C", "activation": "48.1% (active)"}, {"smiles": "Cc1cc(NC(=O)CS(=O)(=O)c2cn(C)c3ccccc23)no1", "activation": "1.58%"}, {"smiles": "CC1CC2=C(CC1/C=N/NC(N)=S)C(C)(C)CCC2", "note": "(stereo unspecified)", "activation": "67.6% (active)"}, {"smiles": "Cn1c(SCc2ccc(F)cc2)nnc1-c1ccncc1", "activation": "1.85%"}, {"smiles": "CC1(C)CCSC(/C=C/c2ccccc2)=N1", "activation": "57.7% (active)"}, {"smiles": "Cn1cc(CN2CCC(C(O)CCc3ccccc3)CC2)c(-c2ccccc2F)n1", "note": "(stereo unspecified)", "activation": "-1.46%"}, {"smiles": "CCOc1ccc(N2C(=O)CC(N(O)c3ccccc3)C2=O)cc1", "note": "(stereo unspecified)", "activation": "185% (active)"}, {"smiles": "Cc1ccc(Oc2nc(-c3ccccn3)nc3ccccc23)cc1", "activation": "48.5% (active)"}, {"smiles": "CC(C)CC(=O)N1CCC(O)(CS(=O)(=O)Cc2ccccc2)CC1", "activation": "-0.00639%"}, {"smiles": "O=C(N/N=C/c1cc2c(cc1Br)OCO2)C1COc2ccccc2O1", "note": "(stereo unspecified)", "activation": "8.62%"}, {"smiles": "O=C(NNc1cc(Cl)ccc1Cl)c1cccnc1Cl", "activation": "0.393%"}, {"smiles": "CC(=O)Nc1ccc(Nc2ncnc3c2nnn3Cc2ccccc2Cl)cc1", "activation": "-0.872%"}, {"smiles": "Cc1cc(C)nc(S/C=C/C(=O)c2ccccc2)n1", "activation": "64.1% (active)"}, {"smiles": "Nc1nc(CC(=O)CSc2ccc(Cl)cc2)nc(Nc2ccc(F)cc2)n1", "activation": "42.4% (active)"}, {"smiles": "COc1cccc(-n2c(SCC(=O)NC3CCCCC3)nc3n[nH]c(C)c3c2=N)c1", "activation": "-0.882%"}, {"smiles": "N#CCN(C(=O)COC(=O)C1CC2CCCC(C1)C2=O)c1ccccc1", "note": "(stereo unspecified)", "activation": "-1.48%"}, {"smiles": "CCCC(=O)Nc1ccc(C(=O)N/N=C/c2ccc[nH]2)cc1", "activation": "-0.0357%"}, {"smiles": "CN(C)Cc1c(C#N)c2ccccc2n1C", "activation": "-0.172%"}, {"smiles": "CSc1nc(-c2ccccc2)nc(C(Cl)Cl)n1", "activation": "46.2% (active)"}, {"smiles": "c1ccc(-c2ccc(OCCN3CCOCC3)cc2)cc1", "activation": "5.5%"}, {"smiles": "Nc1nc(COC(=O)CCC(=O)c2ccc(Cl)cc2)nc(Nc2ccccc2)n1", "activation": "0.238%"}, {"smiles": "COc1ccc(NC2CC(=O)N(C)C2=O)cc1", "note": "(stereo unspecified)", "activation": "-2.21%"}, {"smiles": "COC(=O)C1CCN(C(=O)COC(=O)c2cc(S(=O)(=O)N3CCOCC3)ccc2C)CC1", "activation": "0.025%"}, {"smiles": "CS(=O)(=O)c1ccc(C(=O)OCC(=O)NNC(=O)COc2ccc(Cl)cc2)cc1", "activation": "-0.907%"}, {"smiles": "C=CCN1CN(S(=O)(=O)c2ccc(OC)cc2)c2nc3ccccc3nc21", "activation": "0.29%"}, {"smiles": "Cc1ccc(NC(=O)CCOc2ccccc2)cc1S(=O)(=O)Nc1ccccc1Cl", "activation": "2.43%"}, {"smiles": "O=C(CSc1cccc2cccnc12)N/N=C/c1cccnc1", "activation": "227% (active)"}, {"smiles": "O=C(N/N=C/c1ccc(O)c(O)c1)C1c2ccccc2Oc2ccccc21", "activation": "3.18%"}, {"smiles": "COc1ccc(CNc2ncnc3ccccc23)cc1", "activation": "5.16%"}, {"smiles": "Cn1nccc1NC(=O)Nc1ccc(OC(F)(F)F)cc1", "activation": "0.489%"}, {"smiles": "C(=N/Nc1cc(N2CCOCC2)nc(N2CCOCC2)n1)/c1ccccc1", "activation": "4.25%"}, {"smiles": "CCCCn1nc(C(=O)N2CCc3ccccc32)c2ccccc2c1=O", "activation": "-1.34%"}, {"smiles": "CC1CCCC(NC(=O)c2cccc(N3CCCC3=O)c2)C1C", "note": "(stereo unspecified)", "activation": "3.2%"}, {"smiles": "CCn1nc(C)c(CNC(=O)C2CCC(=O)N(Cc3cccc(F)c3)C2)c1C", "note": "(stereo unspecified)", "activation": "0.585%"}, {"smiles": "COC(=O)c1cc(CNC(=O)CC(C)c2ccccc2)ccc1OC", "note": "(stereo unspecified)", "activation": "2.14%"}, {"smiles": "COc1ccccc1/C=N/N1CCN(Cc2ccccc2Cl)CC1", "activation": "-0.532%"}, {"smiles": "CCOc1ccc(NC(=O)c2nc(SCC)ncc2Cl)cc1", "activation": "0.746%"}, {"smiles": "Cc1ccc(NC(=S)NCCc2ccc(Cl)cc2)c(C)c1", "activation": "1.96%"}, {"smiles": "COc1cc(NS(=O)(=O)c2ccc3ccccc3c2)c2ncccc2c1", "activation": "409% (active)"}, {"smiles": "CN(CC(=O)NC1CCN(Cc2ccccc2)CC1)S(=O)(=O)c1ccc(Cl)s1", "activation": "-1.76%"}, {"smiles": "O=C(Nc1ccc(-n2ccnc2P(=O)(O)c2ccccc2)cc1)c1ccccc1Br", "activation": "-1.3%"}, {"smiles": "COc1cccc(/C=N/NC(=O)CNC(=O)c2ccc(S(=O)(=O)N3CCOCC3)cc2)c1OC", "activation": "3.45%"}, {"smiles": "O=C(/C=C/Sc1ncn[nH]1)c1ccc(Cl)cc1", "activation": "-3.23%"}, {"smiles": "Cc1cccc(-n2ncc(Cl)c(Cl)c2=O)c1", "activation": "49.1% (active)"}, {"smiles": "Cn1c(-c2ccc(C(F)(F)F)cc2)cc2onc(-c3ccccc3)c2c1=O", "activation": "5.2%"}]}]}
